Measured values reported in ChEMBL document CHEMBL1157325, “7alpha,20-epoxy-ent-kauranoids from Isodon parvifolius” (J Nat Prod, 2006).
pIC50: −log10 of the molar value.

Key:
Type in all cases: functional, cell-based
A549 = experiment: Cytotoxicity against human A549 cells after 72 hrs by SRB assay; settings: A549, 72 h
Outline: (§1)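 Adherent tumour cells seeded 24 h before treatment, then exposed continuously to a range of compound concentrations for 72 h. Cells were then fixed and stained with sulforhodamine B to read growth, and IC50 values were derived from the concentration series.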

HT-29 = experiment: Cytotoxicity against human HT29 cells after 72 hrs by SRB assay; settings: HT-29, 72 h; outline: as §1
K562 = experiment: Cytotoxicity against human K562 cells after 72 hrs by SRB assay; settings: K562, 72 h

| SMILES | pIC50 (A549) | pIC50 (HT-29) | pIC50 (K562) |
| --- | --- | --- | --- |
| C=C1C(=O)[C@]23C[C@H]1[C@@H](O)C=C2[C@@]12CO[C@@]3(O)[C@@H](O)[C@@H]1C(C)(C)CC[C@@H]2O [PARVIFOLINE F] | < 4.00 | < 4.00 | < 4.00 |
| COC[C@H]1C(=O)[C@]23C[C@H]1C[C@H](OC(C)=O)[C@H]2[C@@]12CO[C@@]3(O)[C@@H](O)[C@@H]1C(C)(C)CC[C@@H]2O [PARVIFOLINE J] | < 4.00 | < 4.00 | < 4.00 |
| C=C1C(=O)[C@]23C[C@H]1C[C@H](O)[C@H]2[C@@]12CO[C@@]3(O)[C@@H](O)[C@@H]1C(C)(C)CC[C@@H]2OC(C)=O [PARVIFOLINE I] | < 4.00 | < 4.00 | < 4.00 |
| C=C1C(=O)[C@]23C[C@H]1C[C@H](OC(C)=O)[C@H]2[C@@]12CO[C@@]3(O)[C@@H](O)[C@@H]1C(C)(C)CC[C@@H]2O [PARVIFOLINE H] | < 4.00 | < 4.00 | < 4.00 |
| C=C1[C@@H]2C[C@@H](OC(C)=O)[C@H]3[C@@]45CO[C@@](O)(C(=O)[C@@H]4C(C)(C)CC[C@@H]5OC(C)=O)[C@]3(C2)[C@@H]1OC(C)=O [PARVIFOLINE G] | < 4.00 | < 4.00 | < 4.00 |
| C=C1C(=O)[C@]23[C@H](O)[C@H]1CC[C@H]2[C@@]12CO[C@@]3(O)[C@@H](O)[C@@H]1[C@@](C)(CO)CC[C@@H]2O [PARVIFOLINE D] | < 4.00 | < 4.00 | < 4.00 |
| C=C1C(=O)[C@]23C[C@H]1CC[C@H]2[C@@]12CO[C@@]3(O)[C@@H](O)[C@@H]1[C@@](C)(CO)CC[C@@H]2O [PARVIFOLINE C] | – | – | 4.86 |
